Screening results from PubChem.
A selection: hits, their analogues and other compounds. The true share with any hit is near 2.5%.
MLL AF4-AF9 inh: blocks AF4 peptide binding to human AF9; AlphaScreen, biotin-AF4 peptide binding to FLAG-AF9; inhibition, % at 10 µM; hit rate 0.47% among 350,000; AID 651704;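 active = every replicate reaching a set inhibition limit, whatever the replicate mean, cut at about 25% in these data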
Target sequence (P42568 whole entry, looked up): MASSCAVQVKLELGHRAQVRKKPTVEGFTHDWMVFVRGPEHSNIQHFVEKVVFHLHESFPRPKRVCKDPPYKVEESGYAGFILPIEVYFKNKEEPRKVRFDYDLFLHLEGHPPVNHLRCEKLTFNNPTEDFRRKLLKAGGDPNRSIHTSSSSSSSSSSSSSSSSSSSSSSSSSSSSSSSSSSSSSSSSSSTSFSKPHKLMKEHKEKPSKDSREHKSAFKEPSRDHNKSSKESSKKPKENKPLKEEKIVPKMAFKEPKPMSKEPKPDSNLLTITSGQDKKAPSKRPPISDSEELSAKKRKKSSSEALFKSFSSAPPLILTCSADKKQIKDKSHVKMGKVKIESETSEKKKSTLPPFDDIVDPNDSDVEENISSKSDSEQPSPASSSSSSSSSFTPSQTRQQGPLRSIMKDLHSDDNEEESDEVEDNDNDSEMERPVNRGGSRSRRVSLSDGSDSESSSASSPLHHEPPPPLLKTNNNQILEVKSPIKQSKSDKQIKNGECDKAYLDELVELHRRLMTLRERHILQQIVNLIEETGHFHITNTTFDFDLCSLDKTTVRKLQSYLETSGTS
Env fusion inh: inhibitors of HIV Env-mediated cell fusion. HeLa-JRFL Env/CEM21 cell fusion, luciferase. inhibition, % at 12.3 µM. hit rate 1.1% among 360,000;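 active = mean replicate inhibition score of at least 50 and every replicate individually at or above 50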
EWS-Fli inh: EWS/Fli transcriptional activity inhibition | hit rate 0.67% among 350,000 | A673 NR0B1-luciferase reporter, viability-normalised | inhibition, % at 12.6 µM;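 active = mean inhibition of at least 50% after viability correction, with every replicate also passing that limit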;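 note: firefly luciferase signal divided by Alamar Blue viability fluorescence both relative to DMSO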
FN deposition inh: fibronectin deposition inhibition. AH1F fibroblasts, Alexa488-fibronectin deposition fluorescence, overnight. inhibition, % at 12.6 µM. hit rate 0.086% among 350,000. AID 743247;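 active = mean inhibition across replicates of 30% or more, regardless of how many single replicates reach that level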
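Material – AH1F fibroblast monolayer, labelled fibronectin deposition · Reagent – labelled fibronectin 24 nM · Timing – 1 h adhesion, overnight exposure · Measured by – fluorescence at 485 nm excitation, 525 nm emission · Read-out – inhibition of fibronectin deposition signal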
PAX8 reporter: inhibitors of PAX8 transcriptional activity in RMG-I cells; RMG-I TPO-luciferase reporter, SteadyGlo, 24 h; hit rate 1.2% among 360,000; inhibition, % at 12.6 µM;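 active = mean replicate inhibition at least 60% with every replicate also reaching 60%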;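 note: luciferase light reporting Pax8 driven TPO promoter activity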
N-glyco inh: blocks N-linked glycosylation in D54 reporter cells; reporter increase, % at 12.5 µM; D54 ERlucT glycosylation luciferase reporter, 24 h; percent of 100 nM tunicamycin response; hit rate 0.23% among 360,000;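 active = mean luciferase reporter signal, scaled so untreated is 0 and the glycosylation-blocking control 100, at or above a set limit in every replicate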;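 note: luciferase carries N-glycosylation sites so blocking glycosylation raises the light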
Each line names hits and unclear results; the compound was inactive in the other large screens; [ ] = another dose, or the depositor's remark.

COc1cc(-c2noc(C)c2/C=C/c2ccc(N)cc2)cc(OC)c1OC	EWS-Fli inh 57, PAX8 reporter 79, N-glyco inh 43 (no result: Env fusion inh)
Cc1nn(-c2ccccc2)c(Cl)c1C(=O)NCC(=O)O	none (no result: MLL AF4-AF9 inh, Env fusion inh, EWS-Fli inh, FN deposition inh, PAX8 reporter)
Cc1cc(C)c2nc3nc(C)c(C)cc3c(N)c2c1	N-glyco inh 95.1
N#Cc1ccc(-c2ccc3c(c2)[C@H]2[C@H](CCN2C(=O)c2ccncc2)[C@H](CO)N3)cc1	none (no result: MLL AF4-AF9 inh, Env fusion inh, N-glyco inh)
C[C@@H]1CN([C@@H](C)CO)C(=O)c2cccc(NC(=O)CCCCCC(=O)Nc3ccccc3N)c2O[C@@H]1CN(C)C(=O)Nc1cccc2ccccc12	none (no result: Env fusion inh, FN deposition inh, N-glyco inh)
O=C(Nc1ccc(F)cc1)N1CC(=O)N2[C@@H](CO)[C@H](c3ccc(-c4ccc(F)cc4)cc3)[C@@H]2C1	PAX8 reporter 101 (no result: Env fusion inh, N-glyco inh)
COc1ccc(CN(C)C[C@@H]2OCCCC[C@H](C)Oc3ccc(NS(=O)(=O)c4ccc(C)cc4)cc3C(=O)N([C@H](C)CO)C[C@H]2C)cc1	PAX8 reporter 82.3 (no result: FN deposition inh, N-glyco inh)
C[C@@H]1CN([C@@H](C)CO)C(=O)Cc2cc(NC(=O)Cc3ccccc3)ccc2O[C@@H]1CN(C)Cc1ccc(-c2ccccc2)cc1	none (no result: FN deposition inh, N-glyco inh)
NC(=O)N/N=C/c1sc(N2CCCCC2)nc1-c1cccs1	MLL AF4-AF9 inh 30
COCC(=O)N1CC[C@@H]2[C@H]1c1cc(-c3ccccc3)ccc1N(C)[C@H]2CO	none (no result: Env fusion inh, N-glyco inh)
C[C@H](CO)N1C[C@H](C)[C@@H](CN(C)C(=O)Cc2ccccc2)OCc2ccccc2-c2c(n(C)c3ccccc23)C1=O	PAX8 reporter 65.9 (no result: N-glyco inh)
COc1ccc(N2CCN(CC(=O)Nc3ncc(C)s3)CC2)cc1	none
COc1cccc(C2CC(c3ccc(C)cc3)Nc3nc(N)nn32)c1 (stereo not given)	none
CCN(CC)c1ccc(S(=O)(=O)N2CCCCC2)cc1NC(=O)CSCc1c(C)noc1C	Env fusion inh 62.3
CSc1sc(C(=O)O)c2c1C(=O)CC(C)(C)C2	none
C[C@H]1CN([C@@H](C)CO)C(=O)Cc2cc(NC(=O)Nc3ccc(F)cc3)ccc2O[C@@H]1CN(C)Cc1ccc(Cl)c(Cl)c1	none (no result: N-glyco inh)
CO[C@H]1CN(C)C(=O)c2ccc(NC(=O)C3CC3)cc2OC[C@H](C)N(Cc2cc(F)ccc2F)C[C@@H]1C	Env fusion inh 81[16.7 µM] (no result: PAX8 reporter, N-glyco inh)
CCCCN(C(=O)c1cc(S(=O)(=O)N2CCCCCC2)ccc1OC)c1ccccc1	Env fusion inh 93 (no result: PAX8 reporter)
C[C@H]1CCCCO[C@H](CN(C)Cc2ccccc2)[C@@H](C)CN([C@@H](C)CO)C(=O)c2cc(NC(=O)Nc3ccccc3)ccc2O1	none (no result: N-glyco inh)
O=Cc1[nH]c2ccccc2c1N(C(=O)CCl)c1ccc([N+](=O)[O-])cc1	PAX8 reporter 90
C[C@H]1CN([C@@H](C)CO)C(=O)Cc2cc(NC(=O)Cn3cnnn3)ccc2O[C@H]1CN(C)C(=O)Nc1cccc2ccccc12	none (no result: MLL AF4-AF9 inh, N-glyco inh)
O=C(C[C@@H]1CC[C@@H](NS(=O)(=O)c2ccc(F)cc2)[C@@H](CO)O1)NCc1ccccc1F	none (no result: Env fusion inh, PAX8 reporter, N-glyco inh)
COc1ccc(S(=O)(=O)Nc2ccc3c(c2)CC(=O)N([C@H](C)CO)C[C@H](C)[C@@H](CN(C)Cc2ccc(Oc4ccccc4)cc2)O3)cc1	PAX8 reporter 68 (no result: FN deposition inh, N-glyco inh)
CCn1ncc(/C=C2/SC(=S)NC2=O)c1C	none (no result: MLL AF4-AF9 inh, EWS-Fli inh)
Cc1ccc(C)c(N(C(=O)c2nsc(Cl)c2Cl)C(C(=O)NC2CCCC2)c2ccc(O)cc2)c1 (stereo not given)	Env fusion inh 89 (no result: MLL AF4-AF9 inh, EWS-Fli inh, PAX8 reporter)
CN(C)S(=O)(=O)c1ccc(N2CCCC2)c(C(=O)NCCc2ccc(F)cc2)c1	Env fusion inh 74.6 (no result: EWS-Fli inh, FN deposition inh)
CCC(=O)Nc1ccc2c(c1)OC[C@@H](C)N(C(=O)C1CC1)C[C@H](C)[C@H](OC)CN(C)C2=O	none (no result: Env fusion inh, EWS-Fli inh, PAX8 reporter, N-glyco inh)
O=C1CC(c2ccccc2)CC(O)=C1C=Nc1ccccc1Cl (stereo not given)	none
COc1ccc(CCNC(=O)COC(=O)c2cccs2)cc1	PAX8 reporter 83
COc1ccc(/C=c2/sc3n(c2=O)C(c2ccccc2OC)C2=C(N=3)c3ccccc3CC2)cc1O (stereo not given)	PAX8 reporter 93 (no result: MLL AF4-AF9 inh, EWS-Fli inh)
